Test results taken from paper PMC7864382 (Clinical cancer research : an official journal of the …, 2020).
Several values for one entry are separate records, joined by “and”; a condition that tells them apart may be missing. Equal values may be shown once. Read-outs that look alike come from different tables or passages of the source.

What was measured:
[1] = tested on: pS6RP, p4EBP1, survivin in MDA-MB-468 and HCC1937 cells; experiment: Immunoblotting of mTOR pathway effectors and survivin; format: cell-based, Human; details: immunoblot, 50 nmol/L at 24 hours, 100 nmol/L at 72 hours; for pS6RP (mTOR pathway effector) level: alisertib-sensitive and -resistant TNBC cell lines
In short: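 Cells were seeded in 6-well plates for 24 h, then exposed to test compounds at 50 nmol/L for 24 h or 100 nmol/L for 72 h, alone or combined. Cells were harvested with trypsin/EDTA and lysed. 50 µg protein was run on 4–12% Bis-Tris gels and transferred to nitrocellulose. Primary antibodies (S6RP, pS6RP, 4EBP1, p4EBP1, survivin, α-tubulin) were used at 1:1,000 overnight, with DyLight secondaries and infrared imaging.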

CAL51 FUCCI cells = experiment: FUCCI cell-cycle analysis and relative growth; format: cell-based, Human; details: 100 nmol/L each, 0 to 96 hours
In short: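 CAL51 cells transduced with the FUCCI biosensor (G1 red, S/G2–M green) were plated and treated with each test compound at 100 nmol/L, alone or combined. Live-cell fluorescence microscopy in an environmentally controlled chamber ran from 0 to 96 h. Relative growth came from time-lapse image growth curves. Combination was compared with single agents at 72 and 96 h.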

CU_TNBC_004 PDX model [2] = experiment: Tumor growth inhibition in TNBC PDX model CU_TNBC_004; format: in vivo, mouse; details: CU_TNBC_004 (alisertib-resistant); TAK-228 0.5 mg/kg daily, alisertib 30 mg/kg daily, p.o.; vs vehicle
In short: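 Tumor sections were implanted subcutaneously into both flanks by 12-gauge trocar. At an average of 150–300 mm³, mice were randomized to four arms: vehicle, 0.5 mg/kg daily, 30 mg/kg daily, or both combined, all by oral gavage. Caliper measurements and body weights were taken twice weekly; volume = length × width² × 0.52. TGI = [1 − (mean final treated volume/mean final vehicle volume)] × 100.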

CU_TNBC_007 PDX model = experiment: Tumor growth inhibition in TNBC PDX model CU_TNBC_007; format: in vivo, mouse; details: TAK-228 0.5 mg/kg daily, alisertib 30 mg/kg daily, vs vehicle
In short: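 PDX tumor sections were implanted subcutaneously via 12-gauge trocar into both flanks. At a mean of 150–300 mm³ mice were randomized to four arms: vehicle, 0.5 mg/kg daily, 30 mg/kg daily, or combination, all given by oral gavage. Calipers were read twice weekly and volume = length × width² × 0.52. TGI = [1 − (mean final treated volume / mean final vehicle volume)] × 100.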

CU_TNBC_004 PDX model [3] = experiment: SA-β-gal staining and H&E of PDX tumors; format: in vivo, mouse
In short: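 PDX tumors were grown subcutaneously in both flanks. At 150–300 mm³ mice were randomized to vehicle, 0.5 mg/kg daily, 30 mg/kg daily, or combination by oral gavage. Tumors were OCT-embedded, frozen in liquid nitrogen, and cryosectioned. Slides were fixed and stained for SA-β-gal activity at pH 6.0. Matched H&E slides were reviewed by a pathologist to confirm tumor cells. Images were taken at 40×.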

CU_TNBC_004 PDX model [4] = experiment: Immunofluorescence; format: in vivo, mouse; details: CU_TNBC_004 tumors
In short: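 PDX tumor pieces were implanted subcutaneously by trocar into both flanks. At 150–300 mm³ mice were randomized to vehicle, 0.5 mg/kg daily, 30 mg/kg daily, or combination, all by oral gavage. Frozen OCT tumor sections were fixed and blocked (1% BSA/PBS, 1 h, 37°C), then stained with BAX and DR5 primaries and Alexa Fluor 488/555 secondaries (1 h, 37°C). DAPI counterstain was followed by confocal imaging at 60×.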

[5] = Phase I trial pharmacokinetics in human plasma; format: in vivo
[6] = tested on: patients with advanced solid tumors
TNBC patients = details: alisertib monotherapy, 14 TNBC patients, phase II trial; cited from earlier work
[7] = tested on: patients with ER+/HER2− metastatic breast cancer; details: cited from earlier work
[8] = human; ref earlier clinical trials; cited from earlier work
[9] = human, plasma, oral, 1 mg, TAK-228 combo dose with alisertib, 1 mg cohort
[10] = human, plasma, oral, 1 mg, TAK-228 run-in dose (single agent), 1 mg cohort
[11] = human, plasma, oral, 3 mg, TAK-228 run-in dose (single agent), 3 mg cohort
[12] = single-agent alisertib, standard dosing schedule

## CC(C)n1nc(-c2ccc3oc(N)nc3c2)c2c(N)ncnc21 [TAK-228]
[1]
  p4EBP1 level: decrease
  survivin (antiapoptotic protein) level: decrease
  pS6RP (mTOR pathway effector) level: decrease
CAL51 FUCCI cells
  Cell-cycle status (FUCCI): continued progression through the cell cycle
CU_TNBC_004 PDX model [2]
  TGI: 54.47% and 54.5%
CU_TNBC_007 PDX model
  TGI: 30.73% and 30.7%
CU_TNBC_004 PDX model [3]
  Senescent cells by SA-β-gal staining: not observed
CU_TNBC_004 PDX model [4]
  cytoplasmic BAX: increase
[5]; TAK-228 combo dose with alisertib, 2 mg cohort
  half-life: 6.0 ± 2.1 h
[5]; [9]
  AUC: 47.4 ± 13.8 ng·h/mL
  Cmax: 8.6 ± 4.2 ng/mL
[5]; [10]
  AUC: 46.7 ± 13.1 ng·h/mL
  Cmax: 7.7 ± 2.6 ng/mL
[5]; human, plasma, oral, 2 mg, TAK-228 combo dose with alisertib, 2 mg cohort
  Cmax: 24.7 ± 13.6 ng/mL
[5]; human, plasma, oral, 2 mg, TAK-228 run-in dose (single agent), 2 mg cohort
  Cmax: 24.2 ± 8.8 ng/mL
[5]; [11]
  AUC: 154 ± 110 ng·h/mL
  Cmax: 25.7 ± 9.4 ng/mL
[5]; human, plasma, oral, 3 mg, Tmax, TAK-228 run-in dose (single agent), 3 mg cohort
  Tmax: 1.3 ± 1.1 h
[6]; 18 patients, combination treatment
  Patients with adverse effects at least possibly related to the drug: 72%
[6]; attribution to TAK-228 alone, alisertib alone or both drugs
  Most common toxicities attributed to the drug(s): Rash
[6]; combination treatment, all dose levels
  Dose reduction of the drug required: 3 patients
[6]; daily, continuous dosing, oral
  MTD / RP2D of TAK-228 in combination with alisertib: 2 mg

## COc1cc(Nc2ncc3c(n2)-c2ccc(Cl)cc2C(c2c(F)cccc2OC)=NC3)ccc1C(=O)O [alisertib]
[1]
  survivin (antiapoptotic protein) level: increase
  pS6RP (mTOR pathway effector) level: increase
CAL51 FUCCI cells
  Cell-cycle status (FUCCI): continued progression through the cell cycle
CU_TNBC_004 PDX model [2]
  TGI: 35.09% and 35.1%
CU_TNBC_007 PDX model
  TGI: 51.74% and 51.7%
CU_TNBC_004 PDX model [3]
  Senescent cells by SA-β-gal staining: scattered senescent cells
[6]; b.i.d. days 1 to 7 of a 21-day cycle, oral
  MTD / RP2D of alisertib in combination with TAK-228: 30 mg
[6]; in vivo
  Most common toxicities attributed to the drug(s): neutropenia and fatigue
TNBC patients
  median progression-free survival: 1.5 months
[7]; intermittent alisertib schedule in combination with fulvestrant
  grade ≥3 neutropenia or stomatitis: no grade ≥3 neutropenia or stomatitis
[7]; [12]
  grade 3 to 4 neutropenia: 57%
  grade 3 to 4 stomatitis: 15%
[8]
  half-life: approximately 20 hours
